According to ChEMBL document CHEMBL4196114 (ACS Med Chem Lett, 2018):
pIC50: −log10 of the molar value.

What was measured:
[1] = test system: Leishmania infantum; assay: Antileishmanial activity against Leishmania infantum MHOM/TN/80/IPT1 promastigotes after 72 hrs by MTT assay; type: functional, organism-based; conditions: MHOM/TN/80/IPT1, 72 h
How it was run: (§1)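 Promastigotes grown in Schneider's medium with 10% FCS at 22 °C. Assay in RPMI with 10% FCS, 20 mM Hepes and 2 mM glutamine, 5×10⁶ parasites/mL, seven serial dilutions from DMSO stocks, 72 h at 22 °C. MTT added for 3 h, pellet lysed in SDS/DMF, A550 read against 650 nm reference. IC50 given as mean of separate duplicate experiments; amphotericin B as reference.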

[2] = test system: Leishmania tropica; assay: Antileishmanial activity against Leishmania tropica MHOM/IT/2012/ISS3130 promastigotes after 72 hrs by MTT assay; type: functional, organism-based; conditions: MHOM/IT/2012/ISS3130, 72 h; how it was run: as §1
[3] = test system: THP-1; assay: Cytotoxicity against PMA-differentiated human THP1 cells after 72 hrs by MTT assay; type: cell-based; conditions: THP-1, 72 h
How it was run: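 THP-1 cells at 5×10⁵ cells/mL, differentiated with 0.1 μM PMA for 48 h, then exposed to serial dilutions for 72 h. Viability read by MTT; IC50 for growth inhibition. Duplicate experiments, mean reported.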

[4] = Selectivity index, ratio of IC50 for PMA-differentiated human THP1 cells to IC50 for Leishmania infantum MHOM/TN/80/IPT1 promastigotes; type: toxicity; conditions: read-out: Ratio IC50
[5] = Selectivity index, ratio of IC50 for PMA-differentiated human THP1 cells to IC50 for Leishmania tropica MHOM/IT/2012/ISS3130 promastigotes; type: toxicity; conditions: read-out: Ratio IC50
[6] = test system: Leishmania infantum; assay: Antileishmanial activity against amastigote stage of Leishmania infantum infected in PMA-differentiated human THP1 cells assessed as inhibition of parasite growth at 0.5 uM after 72 hrs by Giemsa staining based light microscopy relative to control; type: functional; conditions: THP-1, 72 h
How it was run: (§2)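 THP-1 cells at 5×10⁵ cells/mL differentiated with 0.1 μM PMA for 48 h, then infected with metacyclic L. infantum promastigotes (1:10 macrophage:parasite) for 24 h. Washed monolayers exposed to compound for 72 h, methanol-fixed and Giemsa-stained. Percent infected macrophages versus untreated scored by light microscopy, and IC50 derived. Single-concentration values are means of two or three experiments, IC50 of two.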

[7] = test system: Leishmania infantum; assay: Antileishmanial activity against amastigote stage of Leishmania infantum infected in PMA-differentiated human THP1 cells assessed as inhibition of parasite growth after 72 hrs by Giemsa staining based light microscopy; type: functional, organism-based; conditions: THP-1, 72 h; how it was run: as §2
[8] = Selectivity index, ratio of IC50 for PMA-differentiated human THP1 cells to IC50 for amastigote stage of Leishmania infantum infected in PMA-differentiated human THP1 cells; type: toxicity; conditions: read-out: Ratio IC50
[9] = test system: Mus musculus; assay: Toxicity in C57Bl/6 mouse assessed as survival at 300 mg/kg, po administered as single dose measured twice daily up to 30 days; type: organism-based; conditions: in vivo, 720 h
How it was run: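 Healthy female C57Bl/6 mice, groups of four or five, received one oral dose. Compound was first dissolved in DMSO, then suspended in 0.5% hydroxyethylcellulose-0.1% Tween 80. Behaviour and appearance were checked twice daily for 30 days. A dose counted as tolerated if all mice survived 30 days with normal appearance and behaviour.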

Structure (SMILES): N#Cc1ccc(-c2ccc(-c3ccc(CNCCCCNc4ccnc5ccccc45)cc3)s2)cc1
- pIC50 [1]: 5.91
- pIC50 [2]: 5.81
- pIC50 [3]: 5.55
- selectivity ratio [4]: 2.3
- selectivity ratio [5]: 1.8

Structure (SMILES): CCN(CC)CCCC(C)Nc1c(N)cnc2cc(Cl)ccc12 (stereo not drawn)
- pIC50 [1]: 4.78
- pIC50 [2]: 5.18
- pIC50 [3]: < 4.22
- selectivity ratio [4]: > 3.6
- selectivity ratio [5]: > 9

Structure (SMILES): Fc1ccc2scc(CNCCCCNc3ccnc4cc(Cl)ccc34)c2c1
- pIC50 [1]: 6.29
- pIC50 [2]: 6.30
- pIC50 [3]: 5.72
- selectivity ratio [4]: 3.8
- selectivity ratio [5]: 3.8
- inhibition at 0.5 µM [6]: 26.4%
- pIC50 [7]: < 6.00
- selectivity ratio [8]: < 1.91

Structure (SMILES): N#Cc1ccc2c(CNCCCCNc3ccnc4cc(Cl)ccc34)csc2c1
- pIC50 [1]: 5.91
- pIC50 [2]: 5.91
- pIC50 [3]: 5.37
- selectivity ratio [4]: 3.4
- selectivity ratio [5]: 3.4
- inhibition at 0.5 µM [6]: 38.9%
- pIC50 [7]: 5.89
- selectivity ratio [8]: 3.29

Structure (SMILES): Clc1ccc2c(NCCCCCNCCC34CC5CC(CC(C5)C3)C4)ccnc2c1
- pIC50 [1]: 6.14
- pIC50 [2]: 6.18
- pIC50 [3]: 5.74
- selectivity ratio [4]: 2.5
- selectivity ratio [5]: 2.7

Structure (SMILES): Fc1ccc2scc(C#CCNCCCCNc3ccnc4ccccc34)c2c1
- pIC50 [1]: 5.99
- pIC50 [2]: 5.86
- pIC50 [3]: 5.15
- selectivity ratio [4]: 7
- selectivity ratio [5]: 5.2

Structure (SMILES): CC(CCCNCc1ccc(-c2csc3ccc(C#N)cc23)cc1)Nc1ccnc2ccccc12 (stereo not drawn)
- pIC50 [1]: 5.81
- pIC50 [2]: 5.91
- pIC50 [3]: 5.55
- selectivity ratio [4]: 1.8
- selectivity ratio [5]: 2.3
- inhibition at 0.5 µM [6]: 42.2%
- pIC50 [7]: 6.10
- selectivity ratio [8]: 3.51

Structure (SMILES): Fc1ccc2scc(-c3ccc(CNCCCCNc4ccnc5ccccc45)cc3)c2c1
- pIC50 [1]: 5.91
- pIC50 [2]: 5.99
- pIC50 [3]: 5.63
- selectivity ratio [4]: 1.9
- selectivity ratio [5]: 2.3
- inhibition at 0.5 µM [6]: 42.7%
- pIC50 [7]: 6.19
- selectivity ratio [8]: 3.61
- Activity [9]: Toxic

Structure (SMILES): N#Cc1ccc(-c2ccc(-c3ccc(CNCCCCCCCCNc4ccnc5ccccc45)cc3)s2)cc1
- pIC50 [1]: 6.46
- pIC50 [2]: 6.52
- pIC50 [3]: 5.86
- selectivity ratio [4]: 4
- selectivity ratio [5]: 4.6

Structure (SMILES): C[C@@H]1[C@H](O)[C@@H](C)/C=C/C=C/C=C/C=C/C=C/C=C/C=C/[C@H](O[C@@H]2O[C@H](C)[C@@H](O)[C@H](N)[C@@H]2O)C[C@@H]2O[C@](O)(C[C@@H](O)C[C@@H](O)[C@H](O)CC[C@@H](O)C[C@@H](O)CC(=O)O[C@H]1C)C[C@H](O)[C@H]2C(=O)O [AMPHOTERICIN B]
- pIC50 [1]: 6.89
- pIC50 [2]: 6.85
- pIC50 [3]: < 4.97
- selectivity ratio [4]: > 83.1
- selectivity ratio [5]: > 77.1
- inhibition at 0.5 µM [6]: 95.5%
- pIC50 [7]: 6.68
- selectivity ratio [8]: > 51.4

Structure (SMILES): Fc1ccc2scc(-c3ccc(CNCCCCNc4ccnc5cc(Cl)ccc45)cc3)c2c1
- pIC50 [1]: 5.99
- pIC50 [2]: 6.07
- pIC50 [3]: 5.37
- selectivity ratio [4]: 4.2
- selectivity ratio [5]: 5

Structure (SMILES): CCN(CC)CCCNc1c([N+](=O)[O-])cnc2cc(Cl)ccc12
- pIC50 [1]: 5.06
- pIC50 [2]: 5.56
- pIC50 [3]: 4.63
- selectivity ratio [4]: 2.7
- selectivity ratio [5]: 8.5

Structure (SMILES): c1ccc2c(NCCCCNCc3csc4ccccc34)ccnc2c1
- pIC50 [1]: 6.19
- pIC50 [2]: 6.17
- pIC50 [3]: 5.42
- selectivity ratio [4]: 5.8
- selectivity ratio [5]: 5.5

Structure (SMILES): CCN(CC)CCCC(C)Nc1ccnc2c1CCCC2 (stereo not drawn)
- pIC50 [1]: < 4.16
- pIC50 [2]: < 4.16
- pIC50 [3]: < 4.16
- selectivity ratio [4]: > 1
- selectivity ratio [5]: > 1

Structure (SMILES): CCN(CC)CCCC(C)Nc1c([N+](=O)[O-])cnc2cc(Cl)ccc12 (stereo not drawn)
- pIC50 [1]: 5.19
- pIC50 [2]: 5.53
- pIC50 [3]: < 3.96
- selectivity ratio [4]: > 16.9
- selectivity ratio [5]: > 37

Structure (SMILES): Clc1ccc2c(NCCCNCc3csc4ccccc34)ccnc2c1
- pIC50 [1]: 5.94
- pIC50 [2]: 5.88
- pIC50 [3]: 5.53
- selectivity ratio [4]: 2.6
- selectivity ratio [5]: 2.3
- inhibition at 0.5 µM [6]: 26.4%
- pIC50 [7]: 5.73
- selectivity ratio [8]: 1.6

Structure (SMILES): CCN(CC)CCCNc1c(N)cnc2cc(Cl)ccc12
- pIC50 [1]: 4.78
- pIC50 [2]: 5.03
- pIC50 [3]: < 4.19
- selectivity ratio [4]: > 3.9
- selectivity ratio [5]: > 7

Structure (SMILES): N#Cc1ccc(-c2ccc(-c3ccc(CNCCCCCCCCNc4ccnc5c4CCCC5)cc3)s2)cc1
- pIC50 [1]: 6.14
- pIC50 [2]: 6.12
- pIC50 [3]: 5.64
- selectivity ratio [4]: 3.2
- selectivity ratio [5]: 3.1
- inhibition at 0.5 µM [6]: 29.6%
- pIC50 [7]: < 6.00
- selectivity ratio [8]: < 2.31

Structure (SMILES): CN(CCCCCCCCNc1ccnc2ccccc12)Cc1ccc(-c2ccc(-c3ccc(C#N)cc3)s2)cc1
- pIC50 [1]: 6.10
- pIC50 [2]: 5.97
- pIC50 [3]: 5.41
- selectivity ratio [4]: 4.8
- selectivity ratio [5]: 3.6

Structure (SMILES): CC(CCCNCc1ccc(-c2csc3ccc(F)cc23)cc1)Nc1ccnc2cc(Cl)ccc12 (stereo not drawn)
- pIC50 [1]: 6.01
- pIC50 [2]: 6.04
- pIC50 [3]: 5.61
- selectivity ratio [4]: 2.5
- selectivity ratio [5]: 2.7
- inhibition at 0.5 µM [6]: 36.9%
- pIC50 [7]: 6.14
- selectivity ratio [8]: 3.34

Structure (SMILES): O=[N+]([O-])c1cnc2cc(Cl)ccc2c1NCCCNCC12CC3CC(CC(C3)C1)C2
- pIC50 [1]: 5.72
- pIC50 [2]: 5.65
- pIC50 [3]: 4.90
- selectivity ratio [4]: 6.6
- selectivity ratio [5]: 5.6

Structure (SMILES): N#Cc1ccc(-c2ccc(-c3ccc(CNCCCCNc4ccnc5cc(Cl)ccc45)cc3)s2)cc1
- pIC50 [1]: 5.64
- pIC50 [2]: 5.71
- pIC50 [3]: 5.30
- selectivity ratio [4]: 2.2
- selectivity ratio [5]: 2.6

Structure (SMILES): CN(CCCCCCCCNc1ccnc2c1CCCC2)Cc1ccc(-c2ccc(-c3ccc(C#N)cc3)s2)cc1
- pIC50 [1]: 6.08
- pIC50 [2]: 6.10
- pIC50 [3]: 5.43
- selectivity ratio [4]: 4.4
- selectivity ratio [5]: 4.6

Structure (SMILES): CC(CCNCCC12CC3CC(CC(C3)C1)C2)Nc1ccnc2ccccc12 (stereo not drawn)
- pIC50 [1]: 5.62
- pIC50 [2]: 5.63
- pIC50 [3]: 5.31
- selectivity ratio [4]: 2
- selectivity ratio [5]: 2.1

Structure (SMILES): Nc1cnc2cc(Cl)ccc2c1NCCCNCC12CC3CC(CC(C3)C1)C2
- pIC50 [1]: 5.75
- pIC50 [2]: 5.89
- pIC50 [3]: 5.19
- selectivity ratio [4]: 3.6
- selectivity ratio [5]: 4.9

Structure (SMILES): N#Cc1ccc(-c2ccc(-c3ccc(CNCCCCCNc4ccnc5cc(Cl)ccc45)cc3)s2)cc1
- pIC50 [1]: 5.27
- pIC50 [2]: 5.15
- pIC50 [3]: 5.09
- selectivity ratio [4]: 1.5
- selectivity ratio [5]: 1.1

Structure (SMILES): CCN(CC)CCCNc1ccnc2c1CCCC2
- pIC50 [1]: < 4.12
- pIC50 [2]: < 4.12
- pIC50 [3]: < 4.12
- selectivity ratio [4]: > 1
- selectivity ratio [5]: > 1

Structure (SMILES): CC(CCN(C)CCC12CC3CC(CC(C3)C1)C2)Nc1ccnc2cc(Cl)ccc12 (stereo not drawn)
- pIC50 [1]: 5.61
- pIC50 [2]: 5.74
- pIC50 [3]: 5.48
- selectivity ratio [4]: 1.3
- selectivity ratio [5]: 1.8
- inhibition at 0.5 µM [6]: 29.6%
- pIC50 [7]: 5.72
- selectivity ratio [8]: 1.72

Structure (SMILES): Fc1ccc2scc(-c3ccc(CNCCCNc4ccnc5ccccc45)cc3)c2c1
- pIC50 [1]: 5.99
- pIC50 [2]: 6.09
- pIC50 [3]: 5.64
- selectivity ratio [4]: 2.2
- selectivity ratio [5]: 2.8
